Type in all cases: functional
The test system of experiment [1] is T47D. Kind of experiment: Estrogenic activity in human T47D cells assessed as drug level causing stimulation of cell proliferation equivalent to 10 pM estradiol after 96 hrs by alamar blue assay. An outline of the steps: (§1)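 Cells seeded at 10^4 per well in phenol red-free RPMI with 5% DCC-treated FBS. Compounds added in DMSO (vehicle control 1% DMSO) for 96 h at 37 °C, 5% CO2, with serial estradiol dilutions run alongside. Alamar Blue for 3 h, fluorescence ex 530/em 590 nm. Estradiol-equivalent concentration fitted by linear regression from at least five concentrations in quadruplicate.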

Experiment [2] relates to MCF7. As to the kind of experiment: Estrogenic activity in human MCF7 cells assessed as drug level causing stimulation of cell proliferation equivalent to 10 pM estradiol after 96 hrs by alamar blue assay. An outline of the steps:
as §1

The test system of experiment [3] is MCF7. Kind of experiment: Estrogenic activity in luciferase transfected human MCF7 cells assessed as drug level causing stimulation of cell proliferation equivalent to 100 pM estradiol by luciferase reporter gene assay. The essentials: (§2)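 Reporter assay in MCF-7 or T47D cells transiently transfected with luciferase. Compounds tested from 0.01 to 10 µM. Luciferase induction is expressed as the compound concentration equivalent to the 10 or 100 pM estradiol response. Values come from linear regression over at least five concentrations in quadruplicate.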

The subject of experiment [4] is MCF7. As to the kind of experiment: Estrogenic activity in human MCF7 cells assessed as drug level causing stimulation of cell proliferation equivalent to 100 pM estradiol after 96 hrs by alamar blue assay. The essentials:
as §1

For experiment [5], the system named is T47D. Kind of experiment: Estrogenic activity in luciferase transfected human T47D cells assessed as drug level causing stimulation of cell proliferation equivalent to 10 pM estradiol by luciferase reporter gene assay. An outline of the steps: as §2
Experiment [6] concerns T47D. As to the kind of experiment: Estrogenic activity in luciferase transfected human T47D cells assessed as drug level causing stimulation of cell proliferation equivalent to 100 pM estradiol by luciferase reporter gene assay. The essentials:
as §2

Experiment [7] relates to MCF7. Kind of experiment: Estrogenic activity in luciferase transfected human MCF7 cells assessed as drug level causing stimulation of cell proliferation equivalent to 10 pM estradiol by luciferase reporter gene assay. The essentials: as §2
Experiment [8] concerns T47D. As to the kind of experiment: Estrogenic activity in human T47D cells assessed as drug level causing stimulation of cell proliferation equivalent to 100 pM estradiol after 96 hrs by alamar blue assay. The essentials: as §1

A value given as a limit tells only on which side of the number the result lay.

On to `COc1ccc(-c2coc3cc(O)ccc3c2=O)cc1O` [CALYCOSIN], for which the Activity is 4.1 µM with T47D [1]; greater than 100 µM in the experiment with MCF7 [2]; 4.7 µM in the experiment with MCF7 [3]; greater than 100 µM in the experiment with MCF7 [4]; 8.8 µM with T47D [5]; greater than 100 µM with T47D [6]. Also, the Activity is 0.6 µM in the experiment with MCF7 [7] and greater than 100 µM with T47D [8].
As for `COc1cc([C@H]2Oc3cc(O)ccc3C(=O)[C@@H]2O)ccc1O` [ERYCIBENIN D], the Activity in the experiment on T47D [1] was 5.7 µM; in the experiment on MCF7 [2], greater than 100 µM; in the experiment on MCF7 [3] it was greater than 100 µM; with MCF7 [4], greater than 100 µM; in the experiment with T47D [5], 0.3 µM; in the experiment with T47D [6], greater than 100 µM. The Activity in the experiment on MCF7 [7] and in the experiment with T47D [8] was greater than 100 µM throughout.
On to `COc1ccc(-c2coc3cc(O)ccc3c2=O)cc1` [FORMONONETIN], for which the Activity is 0.03 µM with T47D [1]; greater than 100 µM in the experiment on MCF7 [2]; 0.01 µM with MCF7 [3]; greater than 100 µM with MCF7 [4]; 0.01 µM in the experiment with T47D [5]; 0.01 µM with T47D [6]. The figures for the Activity with MCF7 [7] and with T47D [8] were 0.01 µM and greater than 100 µM, respectively.
Consider `O=c1c(-c2ccc(O)cc2)coc2cc(O)cc(O)c12` [GENISTEIN], for which the Activity worked out at 0.01 µM in the experiment with T47D [1]; 0.01 µM with MCF7 [2]; 0.01 µM in the experiment on MCF7 [3]; 0.11 µM in the experiment on MCF7 [4]; 0.01 µM in the experiment with T47D [5]; 0.6 µM with T47D [6]. Also, the values for the Activity in the experiment on MCF7 [7] and in the experiment on T47D [8] were 0.01 µM and 0.08 µM, respectively.
Regarding `COc1c(C/C=C/c2ccccc2)ccc(O)c1O` [HYDROXYOBUSTYRENE], the Activity was 5.1 µM in the experiment with T47D [1]; greater than 100 µM with MCF7 [2]; greater than 100 µM in the experiment with MCF7 [3]; greater than 100 µM with MCF7 [4]; greater than 100 µM in the experiment with T47D [5]; greater than 100 µM in the experiment with T47D [6]. In addition, the Activity in the experiment with MCF7 [7] and in the experiment with T47D [8] was greater than 100 µM throughout.
Turning to `COc1ccc([C@@]2(O)COc3cc(O)ccc3C2=O)c(O)c1O` [ISODARPARVINOL B], the Activity is greater than 100 µM with T47D [1]; greater than 100 µM in the experiment on MCF7 [2]; 3.4 µM in the experiment on MCF7 [3]; greater than 100 µM in the experiment on MCF7 [4]; greater than 100 µM in the experiment on T47D [5]; greater than 100 µM in the experiment on T47D [6]. In addition, the figures for the Activity with MCF7 [7] and with T47D [8] were 1.2 µM and greater than 100 µM, respectively.
`O=C(/C=C/c1ccc(O)cc1)c1ccc(O)cc1O` [ISOLIQUIRITIGENIN]: the Activity was 1 µM in the experiment with T47D [1]; 1.1 µM in the experiment with MCF7 [2]; greater than 100 µM with MCF7 [3]; 4 µM in the experiment on MCF7 [4]; greater than 100 µM in the experiment with T47D [5]; greater than 100 µM in the experiment with T47D [6]. Besides, the values for the Activity with MCF7 [7] and in the experiment with T47D [8] were 0.01 µM and greater than 100 µM, respectively.
Take `COc1cc(O)c(-c2coc3cc(O)ccc3c2=O)cc1O` [KHRINONE A]: the Activity was greater than 100 µM in the experiment with T47D [1]; greater than 100 µM in the experiment on MCF7 [2]; greater than 100 µM with MCF7 [3]; greater than 100 µM in the experiment on MCF7 [4]; 5.6 µM in the experiment on T47D [5]; 8.4 µM in the experiment on T47D [6]. Besides, the Activity with MCF7 [7] and in the experiment on T47D [8] was greater than 100 µM in each case.
Take `COc1cc(O)c(-c2coc3cc(O)cc(O)c3c2=O)cc1O` [KHRINONE B]: the Activity in the experiment on T47D [1], in the experiment on MCF7 [2], in the experiment with MCF7 [3], with MCF7 [4], with T47D [5] and in the experiment on T47D [6] was greater than 100 µM in each case. The Activity with MCF7 [7] and with T47D [8] was greater than 100 µM throughout.

Source of the values: ChEMBL document CHEMBL1153749, “Flavonoids from the heartwood of the Thai medicinal plant Dalbergia parviflora and their effects on estrogenic-responsive human breast cancer cells” (2009).
